Measured values published in ChEMBL document CHEMBL1828552, “Synthesis and studies of novel 2-(4-cyano-3-trifluoromethylphenyl amino)-4-(quinoline-4-yloxy)-6-(piperazinyl/piperidinyl)-s-triazines as potential antimicrobial, antimycobacterial and anticancer agents” (2011).

Experiments:
Staphylococcus aureus [1] = assay: Antibacterial activity against 10^5 CFU/mL Staphylococcus aureus MTCC 96 after 24 hrs by agar streak dilution method; type: functional; conditions: MTCC 96, 24 h
How it was run: (§1)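 Agar streak dilution. Stock 100 µg/mL in DMSO; graded amounts were mixed into molten nutrient agar and poured at 4–5 mm depth. Plates carried serial dilutions over […]. About 10⁵ CFU/mL of each bacterium was applied, and plates were incubated at 37 ± 1 °C for 24 h. MIC was read from the dilution series.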

Proteus vulgaris [2] = assay: Antibacterial activity against 10^5 CFU/mL Proteus vulgaris MTCC 1771 at 100 ug/ml after 24 hrs by disc diffusion technique; type: functional; conditions: MTCC 1771, 24 h, read-out: IZ
How it was run: (§2)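 Disc diffusion on Mueller–Hinton agar poured 5 mm deep. The surface was swabbed with a 10⁵ CFU/mL […] suspension. Filter-paper discs 6.25 mm in diameter were soaked in compound in DMSO and placed on the agar. Plates were incubated 24 h at 37 ± 1 °C, and the inhibition zone was measured in mm. A DMSO disc served as blank.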

Escherichia coli [3] = assay: microbe, parasite or virus in culture; conditions: MTCC 739, 24 h, read-out: IZ
Staphylococcus aureus [4] = assay: Antibacterial activity against 10^5 CFU/mL Staphylococcus aureus MTCC 96 at 100 ug/ml after 24 hrs by disc diffusion technique; conditions: MTCC 96, 24 h, read-out: IZ
Salmonella typhi [5] = assay: Antibacterial activity against 10^5 CFU/mL Salmonella typhi MTCC 733 after 24 hrs by agar streak dilution method; type: functional, Salmonella enterica subsp. enterica serovar Typhi; conditions: Salmonella enterica, MTCC 733, 24 h
Bacillus cereus [6] = assay: Antibacterial activity against 10^5 CFU/mL Bacillus cereus MTCC 619 after 24 hrs by agar streak dilution method; type: functional; conditions: MTCC 619, 24 h; how it was run: as §1
Klebsiella pneumoniae [7] = assay: Antibacterial activity against 10^5 CFU/mL Klebsiella pneumoniae MTCC 109 after 24 hrs by agar streak dilution method; type: functional; conditions: MTCC 109, 24 h; how it was run: as §1
Salmonella typhi [8] = assay: Antibacterial activity against 10^5 CFU/mL Salmonella typhi MTCC 733 at 100 ug/ml after 24 hrs by disc diffusion technique; type: functional, Salmonella enterica subsp. enterica serovar Typhi; conditions: Salmonella enterica, MTCC 733, 24 h; read-out: IZ
How it was run: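 Disc diffusion. Mueller-Hinton agar autoclaved 120 °C 30 min, poured 5 mm deep. Surface swabbed with 10⁵ CFU/mL suspension […]. 6.25 mm filter-paper discs soaked in compound in DMSO; DMSO-only disc as blank. Incubated 37 ± 1 °C, 24 h for bacteria or 48 h for fungi. Ciprofloxacin and ketoconazole discs as reference drugs. Inhibition zone measured in mm.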

Pseudomonas aeruginosa [9] = assay: Antibacterial activity against 10^5 CFU/mL Pseudomonas aeruginosa MTCC 741 after 24 hrs by agar streak dilution method; type: functional; conditions: MTCC 741, 24 h; how it was run: as §1
Shigella flexneri [10] = assay: Antibacterial activity against 10^5 CFU/mL Shigella flexneri MTCC 1457 at 100 ug/ml after 24 hrs by disc diffusion technique; type: functional; conditions: MTCC 1457, 24 h, read-out: IZ; how it was run: as §2
Pseudomonas aeruginosa [11] = assay: microbe, parasite or virus in culture; conditions: MTCC 741, 24 h, read-out: IZ
Proteus vulgaris [12] = assay: Antibacterial activity against 10^5 CFU/mL Proteus vulgaris MTCC 1771 after 24 hrs by agar streak dilution method; type: functional; conditions: MTCC 1771, 24 h; how it was run: as §1
Shigella flexneri [13] = assay: Antibacterial activity against 10^5 CFU/mL Shigella flexneri MTCC 1457 after 24 hrs by agar streak dilution method; type: functional; conditions: MTCC 1457, 24 h; how it was run: as §1
Escherichia coli [14] = assay: Antibacterial activity against 10^5 CFU/mL Escherichia coli MTCC 739 after 24 hrs by agar streak dilution method; type: functional; conditions: MTCC 739, 24 h; how it was run: as §1
Bacillus cereus [15] = assay: Antibacterial activity against 10^5 CFU/mL Bacillus cereus MTCC 619 at 100 ug/ml after 24 hrs by disc diffusion technique; type: functional; conditions: MTCC 619, 24 h, read-out: IZ; how it was run: as §2
Klebsiella pneumoniae [16] = assay: microbe, parasite or virus in culture; conditions: MTCC 109, 24 h, read-out: IZ

**Q.** With `O=C(O)c1cn(C2CC2)c2cc(N3CCNCC3)c(F)cc2c1=O` [CIPROFLOXACIN] as the compound, how does the MIC (Staphylococcus aureus [1]) read?
**A.** ≤ 1 µg/mL

**Q.** What about the zone of inhibition at 100 µg/mL (Proteus vulgaris [2]) of the same compound?
**A.** 31 mm

**Q.** What about the zone of inhibition at 100 µg/mL (Escherichia coli [3]) of the same compound?
**A.** 32 mm

**Q.** And the zone of inhibition at 100 µg/mL (Staphylococcus aureus [4])?
**A.** 30 mm

**Q.** And the MIC (Salmonella typhi [5])?
**A.** ≤ 1 µg/mL

**Q.** What about the MIC (Bacillus cereus [6]) of the same compound?
**A.** ≤ 1 µg/mL

**Q.** And the MIC (Klebsiella pneumoniae [7])?
**A.** ≤ 1 µg/mL

**Q.** And the zone of inhibition at 100 µg/mL (Salmonella typhi [8])?
**A.** 30 mm

**Q.** What about the MIC (Pseudomonas aeruginosa [9]) of the same compound?
**A.** ≤ 1 µg/mL

**Q.** What about the zone of inhibition at 100 µg/mL (Shigella flexneri [10]) of the same compound?
**A.** 32 mm

**Q.** And the zone of inhibition at 100 µg/mL (Pseudomonas aeruginosa [11])?
**A.** 33 mm

**Q.** What about the MIC (Proteus vulgaris [12]) of the same compound?
**A.** ≤ 1 µg/mL

**Q.** What about the MIC (Shigella flexneri [13]) of the same compound?
**A.** ≤ 3 µg/mL

**Q.** And the MIC (Escherichia coli [14])?
**A.** ≤ 1 µg/mL

**Q.** And the zone of inhibition at 100 µg/mL (Bacillus cereus [15])?
**A.** 31 mm

**Q.** What about the zone of inhibition at 100 µg/mL (Klebsiella pneumoniae [16]) of the same compound?
**A.** 33 mm
